Laboratory results as given in ChEMBL document CHEMBL2417474, “Synthesis, antiproliferative and anti-inflammatory activities of some novel 6-aryl-2-(p-(methanesulfonyl)phenyl)-4,5-dihydropyridazi-3(2H)-ones” (Eur J Med Chem, 2013).

Tests used:
Type in all cases: functional
[1] = system: SN12C; test: Growth inhibition of human SN12C cells after 48 hrs by sulforhodamine B assay
In short: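 Part of the NCI 60-cell-line panel. Cells were grown in 1640 medium with 5% fetal calf serum and 2 mM L-glutamine, then preincubated 24 h before compound was added. Compounds in DMSO were tested at five concentrations (100, 10, 1, 0.1, 0.01 µM) with 48 h continuous exposure. Read-out was SRB protein staining; GI50 is the concentration halving the net protein increase versus control.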

[2] = system: MOLT-4; test: Growth inhibition of human MOLT4 cells after 48 hrs by sulforhodamine B assay; conditions: MOLT-4, 48 h
In short: (§1)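 NCI 60-cell-line panel. Cells were grown in medium with 5% fetal calf serum and 2 mM L-glutamine, then preincubated 24 h in plates. Compounds were added from DMSO at five 10-fold concentrations from 100 to 0.01 µM and left on cells continuously for 48 h. Cell growth was read by sulforhodamine B protein stain. GI50 is the concentration that halves net protein increase relative to control cells.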

[3] = system: IGROV-1; test: Growth inhibition of human IGROV1 cells after 48 hrs by sulforhodamine B assay; conditions: IGROV-1, 48 h
In short: (§2)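 NCI 60-cell-line panel grown in RPMI-type medium with 5% fetal calf serum and 2 mM L-glutamine. Cells preincubated 24 h, then exposed continuously for 48 h to compound in DMSO at 10^-4 to 10^-8 M (five 10-fold levels). Growth read by SRB protein stain. GI50 is the concentration giving a 50% reduction in net protein increase relative to control cells.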

[4] = system: HOP-62; test: Growth inhibition of human HOP62 cells after 48 hrs by sulforhodamine B assay; conditions: HOP-62, 48 h; for CC50: read-out: LC50 (the source's name); in short: as §2
[5] = system: UACC-62; test: Growth inhibition of human UACC62 cells after 48 hrs by sulforhodamine B assay; conditions: UACC-62, 48 h
In short: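 NCI 60-line panel. Cells were grown in medium with 5% fetal calf serum and 2 mM L-glutamine and preincubated 24 h in plates. Compound in DMSO was added at 10^-4 to 10^-8 M (five 10-fold levels), with continuous exposure for 48 h. Growth was read by SRB protein staining. GI50 is the concentration giving 50% reduction in net protein increase versus control cells.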

[6] = system: NCI-H23; test: Growth inhibition of human NCI-H23 cells after 48 hrs by sulforhodamine B assay; conditions: NCI-H23, 48 h; for CC50: read-out: LC50 (the source's name); in short: as §1
[7] = system: SF-268; test: Growth inhibition of human SF268 cells after 48 hrs by sulforhodamine B assay; conditions: SF-268, 48 h; for CC50: read-out: LC50 (the source's name); in short: as §1
[8] = system: CAKI-1; test: Growth inhibition of human CAKI-1 cells after 48 hrs by sulforhodamine B assay; conditions: CAKI-1, 48 h; in short: as §2
[9] = system: BT-549; test: Growth inhibition of human BT549 cells after 48 hrs by sulforhodamine B assay; conditions: BT-549, 48 h; for CC50: read-out: LC50 (the source's name); in short: as §2
[10] = system: COLO 205; test: Growth inhibition of human COLO205 cells after 48 hrs by sulforhodamine B assay; conditions: COLO 205, 48 h; for CC50: read-out: LC50 (the source's name); in short: as §2
[11] = system: HCT-116; test: Growth inhibition of human HCT116 cells after 48 hrs by sulforhodamine B assay; conditions: HCT-116, 48 h; in short: as §2
[12] = system: NCI-H522; test: Growth inhibition of human NCI-H522 cells after 48 hrs by sulforhodamine B assay; conditions: NCI-H522, 48 h; in short: as §1
[13] = system: SK-OV-3; test: Growth inhibition of human SKOV3 cells after 48 hrs by sulforhodamine B assay; conditions: SK-OV-3, 48 h; in short: as §1
[14] = system: Malme-3M; test: Growth inhibition of human MALME-3M cells after 48 hrs by sulforhodamine B assay; conditions: for CC50: read-out: LC50 (the source's name); in short: as §2
[15] = system: MDA-MB-435; test: Growth inhibition of human MDA-MB-435 cells after 48 hrs by sulforhodamine B assay; conditions: MDA-MB-435, 48 h; in short: as §1
[16] = system: NCI-H226; test: Growth inhibition of human NCI-H226 cells assessed as cell growth at 10 uM after 48 hrs by sulforhodamine B assay; conditions: NCI-H226, 48 h, read-out: Activity
[17] = system: OVCAR-3; test: Growth inhibition of human OVCAR3 cells assessed as cell growth at 10 uM after 48 hrs by sulforhodamine B assay; conditions: OVCAR-3, 48 h, read-out: Activity
[18] = system: MDA-MB-231; test: Growth inhibition of human MDA-MB-231 cells assessed as cell growth at 10 uM after 48 hrs by sulforhodamine B assay; conditions: MDA-MB-231, 48 h, read-out: Activity
[19] = system: Rattus norvegicus; test: Antiinflammatory activity in Wistar rat assessed as inhibition of carrageenan-induced paw edema at 0.05 mmol/kg, po administered 30 mins prior challenge measured after 5 hrs
In short: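 Wistar rats of either sex, 150–175 g, fasted 16 h, 6 per group. Dosed orally at 0.05 mmol/kg, suspended in 1% CMC in water (10 ml/kg). 30 min later, 0.1 ml of 1% carrageenan in saline injected subplantar into the left hind paw. Paw volume read by plethysmometer at 0, 3 and 5 h. % inhibition = (1 − Vt/Vc) × 100 against the vehicle group.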

[20] = system: UO-31; test: Growth inhibition of human UO31 cells assessed as cell growth at 10 uM after 48 hrs by sulforhodamine B assay; conditions: UO-31, 48 h, read-out: Activity
In short: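 Single-dose NCI screen. Tumor lines were cultured in medium with 5% fetal calf serum and 2 mM L-glutamine, preincubated 24 h, then given compound in DMSO. After 48 h continuous exposure, cell growth was estimated by sulforhodamine B protein assay.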

[21] = system: SF-539; test: Growth inhibition of human SF539 cells assessed as cell growth at 10 uM after 48 hrs by sulforhodamine B assay; conditions: SF-539, 48 h, read-out: Activity
[22] = system: MOLT-4; test: Growth inhibition of human MOLT4 cells assessed as cell growth at 10 uM after 48 hrs by sulforhodamine B assay; conditions: MOLT-4, 48 h, read-out: Activity
[23] = system: DU-145; test: Growth inhibition of human DU145 cells assessed as cell growth at 10 uM after 48 hrs by sulforhodamine B assay; conditions: DU-145, 48 h, read-out: Activity
[24] = system: HT-29; test: Growth inhibition of human HT-29 cells assessed as cell growth at 10 uM after 48 hrs by sulforhodamine B assay; conditions: HT-29, 48 h, read-out: Activity
[25] = system: M14; test: Growth inhibition of human M14 cells assessed as cell growth at 10 uM after 48 hrs by sulforhodamine B assay; conditions: M14, 48 h, read-out: Activity
[26] = system: SN12C; test: Growth inhibition of human SN12C cells assessed as cell growth at 10 uM after 48 hrs by sulforhodamine B assay; conditions: read-out: Activity

Compound: O=c1[nH]cc(F)c(=O)[nH]1 [FLUOROURACIL]
- GI50 [1]: 0.49 µM
- GI50 [2]: 0.35 µM
- GI50 [3]: 1.22 µM
- GI50 [4]: 0.39 µM
- GI50 [5]: 0.52 µM
- GI50 [6]: 0.33 µM
- GI50 [7]: 1.62 µM
- GI50 [8]: 0.07 µM
- GI50 [9]: 10.6 µM
- GI50 [10]: 0.15 µM
- GI50 [11]: 0.22 µM
- GI50 [12]: 7.27 µM
- GI50 [13]: 21.8 µM
- GI50 [14]: 0.05 µM
- GI50 [15]: 0.07 µM

Compound: Cc1cc(O)ccc1C1=NN(c2ccc(S(C)(=O)=O)cc2)C(=O)CC1
- GI50 [1]: 7.18 µM
- LC50 [1]: > 100 µM
- TGI [1]: > 100 µM
- growth at 10 µM [16]: 93.3%
- growth at 10 µM [17]: 65.1%
- GI50 [2]: 14.3 µM
- LC50 [2]: > 100 µM
- TGI [2]: > 100 µM
- growth at 10 µM [18]: 74.8%
- GI50 [3]: 7.13 µM
- LC50 [3]: > 100 µM
- TGI [3]: > 100 µM
- inhibition in vivo at 50 µmol/kg [19]: 52.6%
- growth at 10 µM [20]: 48.8%
- GI50 [4]: 9.07 µM
- TGI [4]: > 100 µM
- CC50 [4]: > 100 µM
- GI50 [5]: 4 µM
- LC50 (50% net cell kill concentration) [5]: > 100 µM
- TGI [5]: > 100 µM
- GI50 [6]: 38.5 µM
- TGI [6]: > 100 µM
- CC50 [6]: > 100 µM
- GI50 [7]: 40 µM
- TGI [7]: > 100 µM
- CC50 [7]: > 100 µM
- growth at 10 µM [21]: 73.8%
- LC50 (lethal concentration, 50% cell kill) [8]: > 100 µM
- GI50 [9]: 4.97 µM
- TGI [9]: > 100 µM
- CC50 [9]: > 100 µM
- GI50 [10]: 6.62 µM
- TGI [10]: 74.4 µM
- CC50 [10]: > 100 µM
- growth at 10 µM [22]: 52.7%
- GI50 [11]: 3.78 µM
- LC50 (concentration killing 50% of cells) [11]: > 100 µM
- TGI [11]: > 100 µM
- GI50 [12]: 2.53 µM
- LC50 (concentration killing 50% of starting cells) [12]: > 100 µM
- TGI [12]: 8.6 µM
- growth at 10 µM [23]: 92.2%
- GI50 [13]: 9.77 µM
- LC50 [13]: > 100 µM
- TGI [13]: > 100 µM
- GI50 [14]: 5.37 µM
- TGI [14]: > 100 µM
- CC50 [14]: > 100 µM
- growth at 10 µM [24]: 38.9%
- GI50 [15]: 1.28 µM
- LC50 (concentration killing 50% of starting cells) [15]: > 100 µM
- TGI [15]: 5.83 µM
- growth at 10 µM [25]: 49.2%
- growth at 10 µM [26]: 90.3%

Compound: Cc1ccc(C2=NN(c3ccc(S(C)(=O)=O)cc3)C(=O)CC2)cc1
- LC50 [1]: > 100 µM
- growth at 10 µM [16]: 77.6%
- growth at 10 µM [17]: -14.7%
- GI50 [2]: 0.86 µM
- LC50 [2]: > 100 µM
- TGI [2]: > 100 µM
- growth at 10 µM [18]: 47.8%
- GI50 [3]: 0.83 µM
- LC50 [3]: > 100 µM
- TGI [3]: > 100 µM
- inhibition in vivo at 50 µmol/kg [19]: 60.5%
- growth at 10 µM [20]: 41.1%
- GI50 [4]: 1.3 µM
- TGI [4]: > 100 µM
- CC50 [4]: > 100 µM
- GI50 [5]: 0.46 µM
- LC50 (50% net cell kill concentration) [5]: > 100 µM
- TGI [5]: > 100 µM
- GI50 [6]: 2.5 µM
- TGI [6]: > 100 µM
- CC50 [6]: > 100 µM
- GI50 [7]: 2.94 µM
- TGI [7]: > 100 µM
- CC50 [7]: > 100 µM
- growth at 10 µM [21]: -7.93%
- GI50 [8]: 0.29 µM
- LC50 (lethal concentration, 50% cell kill) [8]: > 100 µM
- GI50 [9]: 0.6 µM
- TGI [9]: > 100 µM
- CC50 [9]: > 100 µM
- GI50 [10]: 0.52 µM
- TGI [10]: 6.07 µM
- CC50 [10]: > 100 µM
- growth at 10 µM [22]: 20.1%
- GI50 [11]: 0.41 µM
- LC50 (concentration killing 50% of cells) [11]: > 100 µM
- TGI [11]: > 100 µM
- GI50 [12]: 0.22 µM
- LC50 (concentration killing 50% of starting cells) [12]: > 100 µM
- TGI [12]: 1 µM
- growth at 10 µM [23]: 6.77%
- GI50 [13]: 1.15 µM
- LC50 [13]: > 100 µM
- TGI [13]: 20.7 µM
- TGI [14]: > 100 µM
- CC50 [14]: > 100 µM
- growth at 10 µM [24]: 11.1%
- GI50 [15]: 0.12 µM
- LC50 (concentration killing 50% of starting cells) [15]: > 100 µM
- TGI [15]: 0.39 µM
- growth at 10 µM [25]: 10.2%
- growth at 10 µM [26]: 39.7%
